According to ChEMBL document CHEMBL1128473, “[(Biaryloxy)alkyl]isoxazoles: picornavirus inhibitors” (J Med Chem, 1995):
≈ marks a conversion by molar mass, not a printed value. Blank lines part the entries; values can stand above or below the compound they belong to.

Assays:
Assay type in all cases: functional
[1] = tested on: Human rhinovirus sp.; experiment: Concentration inhibiting 50% of the serotypes tested to 50% of the viral concentration of untreated controls following 72 hr of exposure
In short: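 Tissue culture infectious dose (TCID50) assay against a panel of 10 human rhinovirus serotypes. For each serotype, the viral concentration was compared with untreated controls after 72 h of compound exposure. MIC50 is the compound concentration at which half of the serotypes tested are reduced to 50% of the untreated-control viral concentration.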

[2] = tested on: Human rhinovirus sp.; experiment: Minimum inhibitory concentration on HRV serotype 90
In short: (§1)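 Tested in a tissue culture infectious dose (TCID50) assay with 72 h compound exposure. Activity is read as the concentration that holds virus to 50% of the titer of untreated controls.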

[3] = tested on: Human rhinovirus sp.; experiment: Minimum inhibitory concentration on HRV serotype 1B
[4] = tested on: Human rhinovirus sp.; experiment: Minimum inhibitory concentration on HRV serotype 1A
[5] = tested on: Human rhinovirus sp.; experiment: Minimum inhibitory concentration on HRV serotype 15
[6] = tested on: Human rhinovirus sp.; experiment: Minimum inhibitory concentration on HRV serotype 75
[7] = tested on: Human rhinovirus sp.; experiment: Minimum inhibitory concentration on HRV serotype 61
[8] = tested on: Human rhinovirus sp.; experiment: Minimum inhibitory concentration on HRV serotype 36
[9] = tested on: Human rhinovirus sp.; experiment: Minimum inhibitory concentration on HRV serotype 92; in short: as §1
[10] = tested on: Human rhinovirus sp.; experiment: Minimum inhibitory concentration on HRV serotype 81; in short: as §1
[11] = tested on: Human rhinovirus sp.; experiment: Minimum inhibitory concentration on HRV serotype 11
[12] = tested on: Human rhinovirus sp.; experiment: Minimum inhibitory concentration on HRV serotype 2
[13] = tested on: Human rhinovirus sp.; experiment: Minimum inhibitory concentration on HRV serotype 73
[14] = tested on: Human rhinovirus sp.; experiment: Minimum inhibitory concentration on HRV serotype 100
[15] = tested on: Human rhinovirus sp.; experiment: Minimum inhibitory concentration on HRV serotype 21
[16] = tested on: Human rhinovirus sp.; experiment: Minimum inhibitory concentration on HRV serotype 35
[17] = tested on: Human rhinovirus sp.; experiment: Minimum inhibitory concentration on HRV serotype 19
[18] = tested on: Human rhinovirus sp.; experiment: Minimum inhibitory concentration on HRV serotype 24
[19] = tested on: Human rhinovirus sp.; experiment: Minimum inhibitory concentration on HRV serotype 56
[20] = tested on: Human rhinovirus sp.; experiment: Minimum inhibitory concentration on HRV serotype 76; in short: as §1
[21] = tested on: Human rhinovirus sp.; experiment: Minimum inhibitory concentration on HRV serotype 44
[22] = tested on: Human rhinovirus sp.; experiment: Minimum inhibitory concentration on HRV serotype 40
[23] = tested on: Human rhinovirus sp.; experiment: Minimum inhibitory concentration on HRV serotype 43
[24] = tested on: Human rhinovirus sp.; experiment: Minimum inhibitory concentration on HRV serotype 47
[25] = tested on: Human rhinovirus sp.; experiment: Minimum inhibitory concentration on HRV serotype 25
[26] = tested on: Human rhinovirus sp.; experiment: Minimum inhibitory concentration on HRV serotype 88; in short: as §1
[27] = tested on: Human rhinovirus sp.; experiment: Minimum inhibitory concentration on HRV serotype 20
[28] = tested on: Human rhinovirus sp.; experiment: Minimum inhibitory concentration on HRV serotype 28
[29] = tested on: Human rhinovirus sp.; experiment: Minimum inhibitory concentration on HRV serotype 57
[30] = tested on: Human rhinovirus sp.; experiment: Minimum inhibitory concentration on HRV serotype 16
[31] = tested on: Human rhinovirus sp.; experiment: Minimum inhibitory concentration on HRV serotype 96; in short: as §1
[32] = tested on: Human rhinovirus sp.; experiment: Minimum inhibitory concentration on HRV serotype 79; in short: as §1
[33] = tested on: Human rhinovirus sp.; experiment: Minimum inhibitory concentration on HRV serotype 84; in short: as §1
[34] = tested on: Human rhinovirus sp.; experiment: Minimum inhibitory concentration on HRV serotype 38
[35] = tested on: Human rhinovirus sp.; experiment: Minimum inhibitory concentration on HRV serotype 78; in short: as §1
[36] = tested on: Human rhinovirus sp.; experiment: Minimum inhibitory concentration on HRV serotype 64
[37] = tested on: Human rhinovirus sp.; experiment: Minimum inhibitory concentration on HRV serotype 82; in short: as §1
[38] = tested on: Human rhinovirus sp.; experiment: Minimum inhibitory concentration on HRV serotype 50
[39] = tested on: Human rhinovirus sp.; experiment: Minimum inhibitory concentration on HRV serotype 83; in short: as §1
[40] = tested on: Human rhinovirus sp.; experiment: Minimum inhibitory concentration on HRV serotype 39
[41] = tested on: Human rhinovirus sp.; experiment: Minimum inhibitory concentration on HRV serotype 49
[42] = tested on: Human rhinovirus sp.; experiment: Minimum inhibitory concentration on HRV serotype T39; in short: as §1
[43] = tested on: Human rhinovirus sp.; experiment: Minimum inhibitory concentration on HRV serotype 68
[44] = tested on: Human rhinovirus sp.; experiment: Minimum inhibitory concentration on HRV serotype 58
[45] = tested on: Human rhinovirus sp.; experiment: Minimum inhibitory concentration on HRV serotype 89; in short: as §1
[46] = tested on: Human rhinovirus sp.; experiment: Minimum inhibitory concentration on HRV serotype 29
[47] = tested on: Human rhinovirus sp.; experiment: Minimum inhibitory concentration on HRV serotype 7
[48] = tested on: Human rhinovirus sp.; experiment: Minimum inhibitory concentration on HRV serotype 66
[49] = tested on: Human rhinovirus sp.; experiment: Minimum inhibitory concentration on HRV serotype 51
[50] = tested on: Human rhinovirus sp.; experiment: Minimum inhibitory concentration on HRV serotype 62
[51] = tested on: Human rhinovirus sp.; experiment: Minimum inhibitory concentration on HRV serotype 32
[52] = tested on: Human rhinovirus sp.; experiment: Minimum inhibitory concentration on HRV serotype 85; in short: as §1
[53] = tested on: Human rhinovirus sp.; experiment: Minimum inhibitory concentration on HRV serotype 30
[54] = tested on: Human rhinovirus sp.; experiment: Minimum inhibitory concentration on HRV serotype 53
[55] = tested on: Human rhinovirus sp.; experiment: Minimum inhibitory concentration on HRV serotype 67
[56] = tested on: Human rhinovirus sp.; experiment: Minimum inhibitory concentration on HRV serotype 9; in short: as §1
[57] = tested on: Human rhinovirus sp.; experiment: Minimum inhibitory concentration on HRV serotype 34
[58] = tested on: Human rhinovirus sp.; experiment: Minimum inhibitory concentration on HRV serotype 63
[59] = tested on: Human rhinovirus sp.; experiment: Minimum inhibitory concentration on HRV serotype 22
[60] = tested on: Human rhinovirus sp.; experiment: Minimum inhibitory concentration on HRV serotype 33
[61] = tested on: Human rhinovirus sp.; experiment: Minimum inhibitory concentration on HRV serotype 71
[62] = tested on: Human rhinovirus sp.; experiment: Minimum inhibitory concentration on HRV serotype 55
[63] = tested on: Human rhinovirus sp.; experiment: Minimum inhibitory concentration on HRV serotype 80; in short: as §1
[64] = tested on: Human rhinovirus sp.; experiment: Minimum inhibitory concentration on HRV serotype 23
[65] = tested on: Human rhinovirus sp.; experiment: Minimum inhibitory concentration on HRV serotype 46

Structure (SMILES): Cc1cc(CCCOc2c(C)cc(-c3cccc(CO)c3)cc2C)on1
MIC50 [1]: 0.23 µM (≈ 0.0808 µg/mL)

Structure (SMILES): Cc1cc(CCCOc2c(C)cc(-c3cccc(O)c3)cc2C)on1
MIC50 [1]: 0.44 µM (≈ 0.148 µg/mL)

Structure (SMILES): Cc1cc(CCCOc2c(C)cc(-c3ccc(C#N)cc3)cc2C)on1
MIC50 [1]: 0.26 µM (≈ 0.0901 µg/mL)

These reach a lower MIC50 [1]. Values come first.

MIC [2]: 0.024 µg/mL (≈ 0.0707 µM) | MIC [3]: 0.024 µg/mL (≈ 0.0707 µM) | MIC [4]: 0.155 µg/mL (≈ 0.457 µM) | MIC [5]: 0.492 µg/mL (≈ 1.45 µM) | MIC [6]: 0.037 µg/mL (≈ 0.109 µM) | MIC [7]: 0.024 µg/mL (≈ 0.0707 µM) | MIC [8]: 0.009 µg/mL (≈ 0.0265 µM) | MIC [9]: 0.014 µg/mL (≈ 0.0412 µM) | MIC [10]: 0.125 µg/mL (≈ 0.368 µM) | MIC [11]: 0.007 µg/mL (≈ 0.0206 µM) | MIC [12]: 0.009 µg/mL (≈ 0.0265 µM) | MIC [13]: 0.049 µg/mL (≈ 0.144 µM) | MIC [14]: 0.12 µg/mL (≈ 0.354 µM) | MIC [15]: 0.009 µg/mL (≈ 0.0265 µM) | MIC [16]: 0.021 µg/mL (≈ 0.0619 µM) | MIC50 [1]: 0.11 µM (≈ 0.0373 µg/mL) | MIC [17]: 0.03 µg/mL (≈ 0.0884 µM) | MIC [18]: 0.036 µg/mL (≈ 0.106 µM) | MIC [19]: 0.038 µg/mL (≈ 0.112 µM) | MIC [20]: 0.009 µg/mL (≈ 0.0265 µM) | MIC [21]: 0.033 µg/mL (≈ 0.0972 µM) | MIC [22]: 0.033 µg/mL (≈ 0.0972 µM) | MIC [23]: 0.072 µg/mL (≈ 0.212 µM) | MIC [24]: 0.021 µg/mL (≈ 0.0619 µM) | MIC [25]: 0.077 µg/mL (≈ 0.227 µM) | MIC [26]: 0.006 µg/mL (≈ 0.0177 µM) | MIC [27]: 0.019 µg/mL (≈ 0.056 µM) | MIC [28]: 0.14 µg/mL (≈ 0.412 µM) | MIC [29]: 0.024 µg/mL (≈ 0.0707 µM) | MIC [30]: 0.058 µg/mL (≈ 0.171 µM) | MIC [31]: 0.031 µg/mL (≈ 0.0913 µM) | MIC [32]: 0.056 µg/mL (≈ 0.165 µM) | MIC [33]: 0.042 µg/mL (≈ 0.124 µM) | MIC [34]: 0.015 µg/mL (≈ 0.0442 µM) | MIC [35]: 0.018 µg/mL (≈ 0.053 µM) | MIC [36]: 0.07 µg/mL (≈ 0.206 µM) | MIC [37]: 0.187 µg/mL (≈ 0.551 µM) | MIC [38]: 0.04 µg/mL (≈ 0.118 µM) | MIC [39]: 0.004 µg/mL (≈ 0.0118 µM) | MIC [40]: 0.078 µg/mL (≈ 0.23 µM) | MIC [41]: 0.037 µg/mL (≈ 0.109 µM) | MIC [42]: 0.035 µg/mL (≈ 0.103 µM) | MIC [43]: 0.009 µg/mL (≈ 0.0265 µM) | MIC [44]: 0.013 µg/mL (≈ 0.0383 µM) | MIC [45]: 0.012 µg/mL (≈ 0.0354 µM) | MIC [46]: 0.03 µg/mL (≈ 0.0884 µM) | MIC [47]: 0.006 µg/mL (≈ 0.0177 µM) | MIC [48]: 0.161 µg/mL (≈ 0.474 µM) | MIC [49]: 0.009 µg/mL (≈ 0.0265 µM) | MIC [50]: 0.154 µg/mL (≈ 0.454 µM) | MIC [51]: 0.098 µg/mL (≈ 0.289 µM) | MIC [52]: 0.02 µg/mL (≈ 0.0589 µM) | MIC [53]: 0.028 µg/mL (≈ 0.0825 µM) | MIC [54]: 0.889 µg/mL (≈ 2.62 µM) | MIC [55]: 0.118 µg/mL (≈ 0.348 µM) | MIC [56]: 0.08 µg/mL (≈ 0.236 µM) | MIC [57]: 0.02 µg/mL (≈ 0.0589 µM) | MIC [58]: 0.139 µg/mL (≈ 0.41 µM) | MIC [59]: 0.02 µg/mL (≈ 0.0589 µM) | MIC [60]: 0.019 µg/mL (≈ 0.056 µM) | MIC [61]: 0.025 µg/mL (≈ 0.0737 µM) | MIC [62]: 0.003 µg/mL (≈ 0.00884 µM) | MIC [63]: 0.031 µg/mL (≈ 0.0913 µM) | MIC [64]: 0.046 µg/mL (≈ 0.136 µM) | MIC [65]: 0.058 µg/mL (≈ 0.171 µM)
Structure (SMILES): Cc1cc(CCCOc2c(C)cc(-c3ccc(F)cc3)cc2C)on1

MIC50 [1]: 0.11 µM (≈ 0.0373 µg/mL)
Structure (SMILES): Cc1cc(CCCOc2c(C)cc(-c3ccccc3F)cc2C)on1
